High-throughput results from PubChem.
IEC-6 tox: kills IEC-6 intestinal cells in KLF5 counter-screen. 0.78% of 290,000 active. IEC-6 cytotoxicity, luminescence viability. AID 1825. inhibition, % at 5 µM;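 further: 0% = plate median of test compound wells and 100% = cytotoxic reference compound wells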
MT stabilizer: microtubule stabilizers in HeLa cells; HeLa tubulin immunostaining HCS, 24 h; share of cells brighter than vehicle mean+2SD; % tubulin-high responders, % at 10 µM; 0.83% of 200,000 active; AID 2205;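 active means plate Z-score above 3 for both tubulin-high and condensed-nucleus cell shares, with cell loss under 80%, at 10 µM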;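 further: anti alpha tubulin signal scored within the nucleus-defined area of each cell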
KLF5 inhibitor: suppresses KLF5 promoter-driven expression. DLD-1 KLF5 promoter-luciferase reporter, luminescence. inhibition, % at 5 µM. 0.23% of 290,000 active;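 active means inhibition above a per-plate limit of that plate's mean compound inhibition plus 3 SD, cut at about 60% in these data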;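 further: 0% = DMSO wells and 100% = LY294002 at 200 µM; higher means less KLF5 promoter-driven luciferase light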
BaF3 tox: reduces parental Ba/F3 cell viability, JAK2V617F counter-screen | inhibition, % at 5.6 µM | CellTiter-Glo ATP luminescence | 1.1% of 220,000 active;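 active means inhibition above a per-campaign cutoff, the mean inhibition of all tested compounds plus 3 SD, cut at about 27% in these data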;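 further: 0% = DMSO wells and 100% = JAK Inhibitor I control wells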
bCat nuc transl: alters nuclear translocation of beta-catenin in HeLa cells; immunofluorescence imaging; nuclear translocation activity, % at 5 µM; 0.3% of 190,000 active; AID 1665;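 active means nuclear translocation activity above 50% at 5 µM, with a well cell count of 50 or more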;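 further: per-cell ratio of nuclear to cytoplasmic median beta-catenin stain intensity; plate controls were DMSO negative control for no effect and GSK-3 inhibitor IX positive control for full effect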
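Test system: HeLa cells, endogenous beta-catenin; Compound: single 5 µM dose plus 0.02–20 µM confirmation series; Times: compound exposure 24 h at 37°C; Signal: fluorescence imaging of beta-catenin antibody stain plus DAPI; Read-out: % activation, nuclear-to-cytoplasmic median beta-catenin signal ratio per cell.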
Ba/F3 V617F tox: lowers viability of Ba/F3 cells expressing EpoR and JAK2V617F; 1.1% of 220,000 active; inhibition, % at 5.6 µM; ATP luminescence;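 active means inhibition above the campaign mean plus 3 SD over all tested compounds, cut at about 24% in these data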;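 further: cytokine-independent growth of Ba/F3 cells driven by EpoR plus mutant JAK2; 0% = DMSO-treated cells and 100% = JAK inhibitor I control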
IEC-6 cytotox cf: confirmation of cytotoxic compounds in rat IEC-6 intestinal epithelial cells; shares compounds with IEC-6 tox; IEC-6 rat intestinal epithelial viability, luminescence; inhibition, % at 5 µM; 63% of 1,900 active; AID 1907;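 further: 0% = vehicle and 100% = reference cytotoxic drug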
Starred values were filed as active, the others as inactive; . = no result given. Shown are actives, neighbours in structure and some others; about 2.1% of the full set was active somewhere. Unless noted, no stated cut-off is given here; in the data, active means inhibition above about 22%; inactive means the rest.

SMILES	IEC-6 tox	MT stabilizer	KLF5 inhibitor	BaF3 tox	bCat nuc transl	Ba/F3 V617F tox	IEC-6 cytotox cf
Cc1cc(C)nc(-n2ncc3c2CC(c2ccccc2)CC3=O)n1 (centres undefined)	-5	3	2	7	-2	-1	.
NCC(c1ccccc1)c1c[nH]c2ccccc12 (centres undefined)	7	3	11	8	-2	5	.
CN(C)NC1=CC(=[N+]2CCCC2)CC(C)(C)C1	8	4	-22	3	-2	1	.
COc1ccccc1N1CCN(c2ccnc3cc(Cl)ccc23)CC1	65*	.	42	.	.	.	53*
CCN(CC)S(=O)(=O)c1ccc(C)c(N=C=S)c1	-3	2	-28	4	2	-3	.
Cc1ccc(NC(=O)N2CCCCCC2)c(C)c1	0	.	-65	.	.	.	.
CCOc1cc(/C=C(/NC(C)=O)C(=O)O)cc(Cl)c1OCc1ccc(Br)cc1	26*	.	-20	-2	0	4	2
CCOc1ccc(-c2cc(C(=O)N/N=C/c3cccnc3)c3ccccc3n2)cc1	66*	.	5	.	.	.	45*
CC(/C=N/NC(=O)c1nnn(-c2nonc2N)c1C(C)C)=C\c1ccco1	5	.	13	.	.	.	.
Cc1cc(C)c(C(=O)CSc2nc3ccccc3c(=O)[nH]2)cc1C	71*	2	-54	7	3	-2	52*
O=C1C=C(NCCN2CCOCC2)C(=O)c2cnccc21	99*	23	30	11	6	8	100*
Cc1ccccc1Oc1nc2c(C)cccn2c(=O)c1/C=C(\C#N)C(=O)NC1CCS(=O)(=O)C1 (centres undefined)	55*	.	11	0	-3	-6	29*
Cn1c(N)c(C(=O)COC(=O)CCC(=O)c2ccc(F)cc2)c(=O)n(C)c1=O	-6	4	-18	-1	-1	-4	.
O=C(Nc1nc2ccccc2[nH]1)C1CC1	33*	8	-10	50*	4	18	17
COc1cc(C(=O)Nc2ccc3c(c2)nc(C)n3C)cc(OC)c1OC	30*	.	20	.	.	.	19
CCCN(CCC)CCNC(=O)c1cc2c(-c3ccc(Cl)cc3)nn(C)c2s1	22*	.	-3	.	.	.	15
O=C(CSc1ccccc1)Nc1ccc(C(=O)Nc2ccc(O)cc2)cc1	-1	3	-9	6	0	0	.
CCn1cc(C(=O)NC2CCCc3c2cnn3-c2cccc(C)c2C)cn1 (centres undefined)	22*	.	44	.	.	.	14
CC1CCC(C(=O)NC(C(=O)NCc2cccnc2)C(C)C)CC1 (centres undefined)	5	2	-39	2	.	-4	.
COc1ccc(CNC(=O)CN(Cc2ccc(OC)cc2)C(=O)CCC(=O)Nc2nccs2)cc1	-2	.	-9	.	.	.	.
C/C(=N\NC(=O)c1c([N+](=O)[O-])c(C)nn1C)c1ccc(NC(=O)c2ccc(C)o2)cc1	-3	.	-53	.	.	.	.
COc1cc(C(=O)NNC(=O)C2CC=CCC2C(=O)O)cc(OC)c1OC (centres undefined)	70*	8	39	44*	-3	60*	-3
CCN(CC)CCCNC(=O)c1cc2c(=O)n(CC)c3ccccc3c2s1	26*	.	-13	.	.	.	11
Cc1cc(C(=O)NCC(=O)OCC(=O)NCCc2ccccc2)ccc1[N+](=O)[O-]	-2	1	-9	4	-5	1	.
COc1ccc(CCC(=O)N2CC(C)OC(C)C2)cc1 (centres undefined)	-6	3	-15	0	1	-3	.
SMILES	IEC-6 tox	MT stabilizer	KLF5 inhibitor	BaF3 tox	bCat nuc transl	Ba/F3 V617F tox	IEC-6 cytotox cf
Cc1nn(C(C)C)c(C)c1CN1CCCC(CCC(=O)NCc2ccccc2F)C1 (centres undefined)	-1	4	-1	2	-3	-4	.
Nc1ccc(Sc2cc(Cl)nc(N)n2)cc1	-3	1	8	9	0	3	.
COc1cc2ncnc(NCc3ccccc3F)c2cc1OC	28*	.	0	.	.	.	33*
CC1CCCN(Cc2csc(N)n2)C1 (centres undefined)	-4	4	2	6	-7	0	.
CO/N=C/c1ccc(OC)c(Oc2nc(OC)cc(OC)n2)c1	28*	11	14	10	1	-1	3
COc1ccc(NS(=O)(=O)c2ccc(-c3cnc(C4CC4)o3)cc2)cc1OC	50*	.	36	.	.	.	39*
CCCCCCCn1c2c(c(=N)c3c1CCC3)CCCC2	38*	6	59	88*	3	100*	37*
Cc1ccc(CS(=O)(=O)c2ncc(Cl)c(C(=O)Nc3ccc(OC(F)F)cc3)n2)cc1	31*	.	10	.	.	.	15
COc1ccc(-c2nn(-c3ccccc3)cc2/C=N/O)cc1OC	27*	.	-54	.	.	.	14
Cc1ccccc1NC(=O)CSc1nc2scc(C)c2c(=O)[nH]1	37*	.	-16	.	.	.	21
COc1ccc(NC(=O)CSc2nnc(-c3ccncc3)n2CC2CCCO2)c(OC)c1 (centres undefined)	1	3	-2	0	-1	-4	.
CCOc1ccc(C(=O)NCC(c2cccs2)N(C)C)cc1OCC (centres undefined)	4	7	-10	11	-1	8	.
CCOc1ccc(C(C)=O)cc1N1C(=O)C2C3C=CC(O3)C2C1=O (centres undefined)	22*	5	-21	28*	-1	11	1
COc1cccc2c1OCC(C(=O)O)C2 (centres undefined)	-5	2	-15	8	1	-1	.
CN[C@H]1CCc2cc(OC)c(OC)c(OC)c2-c2ccc(N(C)CC(OC)OC)c(=O)cc21	10	.	4	.	.	.	.
CCS(=O)(=O)c1ncc(Cl)c(C(=O)Nc2ccccc2OC)n1	29*	.	20	.	.	.	19
Cc1ccc(C(=O)C[n+]2ccc3ccccc3c2)cc1	13	4	-41	22	-1	8	.
O=C(Nc1cccc(F)c1)C1CCN(C(=O)N2CCOc3ccccc32)CC1	11	.	-5	.	.	.	.
Cc1cccc(OCC(=O)NCC(=O)N/N=C/c2cc(Br)cc(Br)c2O)c1	30*	.	35	.	.	.	18
Cc1noc(C)c1COc1ccc(CC(=O)NCCc2ccccn2)cc1	0	.	-25	.	.	.	.
OCC[n+]1ccc(/C=C/c2c[nH]c3ccccc23)cc1	56*	3	6	84*	0	90*	5
COc1ccccc1-c1nnc(NC(=O)c2ccc(S(=O)(=O)N3CCCC3)cc2)o1	22*	.	20	.	.	.	5
O=C(CCn1c(=O)oc2ccccc21)N1CCCCCC1	0	3	-26	-2	-2	0	.
Clc1ccc(-n2ncc3c(N4CCCCCC4)ncnc32)cc1	3	3	3	0	-4	-4	.
CC1CCc2c(C(=O)Nc3cccc(-c4nn[nH]n4)c3)csc2C1 (centres undefined)	42*	.	-32	.	.	.	-5
CC(=O)c1c2c3c(c(Br)ccc3n(C)c1=O)C(=O)c1ccccc1-2	44*	.	-19	.	.	.	-4
O=C(c1ccc(C(=O)N2CCCc3ccccc32)nc1)N1CCCc2ccccc21	.	.	.	.	-1	.	.
